The values that follow come from the RNAGym collection of RNA variant scans (doi:10.1126/science.aae0568).

Variants at the floor of the assay were thinned out. Bounds are passed on as bounds.

B1: tRNA (parent)
chain: GUUCCGUUGGCGUAAUGGUAACGCGUCUCCCUCCUAAGGAGAAGACUGCGGGUUCGAGUCCCGUACGGAACG

Variants of B1 are the subject of this data set. Briefly: yeast fitness relative to wild type (ratio to wild type); higher = fitter; tRNA-Arg(CCU), competitive growth, 37 C, YPD. The procedure, abridged:
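Gene amplicons from the start population and from each of six end populations were read by 100-nucleotide paired-end sequencing. Those end populations came from pooled Saccharomyces cerevisiae strains carrying tRNA-Arg(CCU) gene variants at the native locus, competed in YPD at 37°C for 24 hours. Fitness relative to wild type was worked out from changes in genotype frequencies. Genotypes needed ≥ 100 starting reads, and estimates < 0.5 were set to 0.5.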
With GUUCCGAUGGCGUAAUGGUACCGCGUCUCCCUACUAAGGAGAAGUCUGCGGGUUCGAGUCCAGUACGGAACG [U7A A21C C33A A45U C62A], the yeast fitness is no more than 0.5.

With GUUCCGUUGCCGUUAUGGUAACGCGUCUGCCUCCUAAGGAGAAGACUGCGGGUUCGAGUCCCGUACGGAACG [G10C A14U C29G], the yeast fitness was determined as 0.584.

As for GUUCCGUUGGCGUAAUGGUAACGCGUAUCCCUCCUAAGGAGUAGACUGCGGGUUCGAGUCCCGUACCGCACG [C27A A42U G67C A69C], the yeast fitness came to 0.726.

On to GAUCCGUUGGCGUAAUGAUAACGCGUCUCGCUCCCAAGGAGAAGACUGCGGGUUCGAGUCCCGUACGGAACG [U2A G18A C30G U35C], for which the yeast fitness was no more than 0.5.

For the variant GUUUCGUUGGAGUAAUGGUAACGCGUCUCCCUCCUAAGGAGGAGACUCCGGGUUCGAGUCCCUUACAGAACG [C4U C11A A42G G48C G63U G67A], the yeast fitness was no more than 0.5.

GUUCCGUUGGCGUAAUGGUAACGCGACUCCGUCCUUAGGAGAAGACUGCGGGUCGGAGUCCCGUACGGAACG [U26A C31G A36U U54C C55G]: the yeast fitness is no more than 0.5.

Turning to GUUCCAUUCGCGUAAUGGUAACGCGUCUUCCUCCUAAGGAGAAGACUGCGGGUUGGAGUCCCGUACGGAACG [G6A G9C C29U C55G], the yeast fitness was no more than 0.5.

For GUUCCGUUGGCGCAAUGGUAACGCGUCUCCCUCCUAAGGAGAAGACUGCGGGUUCGAGUCCUGUACGGAACG [U13C C62U], the yeast fitness was determined as 1.01.

In the case of GUUCCGUUGGCGUAAUGGUAACGCGUCUCCCUCCUAAGGAGAAGAUUACGGGUUCAAGUCCCGUACGGAACG [C46U G48A G56A], the yeast fitness amounted to 0.848.

As for GAUCCAUUGGGGUAAUGGUAACGCGUCUCCCUCCUAAGGAGAAGACUGUGGGUUCGACUCCCGUACGGAACG [U2A G6A C11G C49U G58C], the yeast fitness is no more than 0.5.

As for GUUCCGUUGGCGUAACGGUAACGCGUCUCCCUCCAAAGGAGAAGACUGCGGGUUCGAGUCACGUACGGAUCG [U16C U35A C61A A70U], the yeast fitness turned out to be 0.532.

Consider GUUCCGUUGGCGUAAUGGUUACGCAUCUCCCUCCUAAGGAGAAGACUGCGGGUUCGAGUACCGUUCGGAGCG [A20U G25A C60A A65U A70G], for which the yeast fitness was no more than 0.5.

On to GUUCCGUUGGCGUAAUGGUAACGCCUCUCCUUCCUAAGGAGAAGACUGCGGGUUCAAGUCCCGUACGGAACG [G25C C31U G56A], for which the yeast fitness turned out to be 0.616.

On to GUUCCGUUGACGGAAUGGUAACGCGUUUCCCUCCUAAGGAGAAGAGUGCGGGUUCGAGUCCCGUACAGAACG [G10A U13G C27U C46G G67A], for which the yeast fitness is no more than 0.5.

As to GGUCCGUUGGCGUGAUGGUAACGCGUCUCCCUCCUAAGGAGAAGACUGCGGGUUCGAGUCCCGUACGGAACG [U2G A14G], the yeast fitness is 0.713.

Turning to GUUCCGUUGGCGAAAUGGUAAGGCGUCUCCGUCCUAAGGAGAAGACUGCGGGUUCGAGUCACGUACAGAACG [U13A C22G C31G C61A G67A], the yeast fitness is no more than 0.5.

As for GUUCCGUUGGCGUAAUGGUAACGCGUCUACCUCCUAAGGAGAAGAUUGCGGGUUCGGGUCCCGUACGGAACG [C29A C46U A57G], the yeast fitness is no more than 0.5.

As for GUUCCGUUGGCGUAAUGGUAACGCGUCUCCUUCCUAAGGAGAAGACUGUGGGUUCGAGUCCCGUAAAGAACG [C31U C49U C66A G67A], the yeast fitness is no more than 0.5.

Take GUUCCGUUGGCGUAAUGGUCACGCGUCUCCCUCCUAAGGGGUAGACUGCACGUUCGAGUCCCGUACGGACCG [A20C A40G A42U G50A G51C A70C]: the yeast fitness was found to be 0.563.

On to GUUCCGUUGGCGUAAUGGCAACGCGUCCCCCUCCUAAGGAGAAGACUGCGGGUUCGAGUCCCGUACGGAACG [U19C U28C], for which the yeast fitness worked out at 0.992.

GUUCCGUUGGCGUAAUGGUUACGCGUCUGCCUCCUAAGGAGAAGACUGCGGGUUCGAGUCCCGUUCGGAACG [A20U C29G A65U]: the yeast fitness was no more than 0.5.

As to GUUCUGUUGGCGUUAUGGUAACGCGUCUCCCUCCUAAGGAGAAGACUGGGGGUUCGAGUCCCGUUCGGAACG [C5U A14U C49G A65U], the yeast fitness is no more than 0.5.

On to GUUCCGUUGGUGUAAUGGUAACGCGUAUCCCUCCUAAGGAGAAGACUACGGGAUCGAGUCUCGUACGGAACG [C11U C27A G48A U53A C61U], for which the yeast fitness was no more than 0.5.

On to GUUCCGUUGGCGUAAUGGUAACGCGUUUCCCUCCUAAGGAGAAGACUGCGGGUUCGAGUCCCGUACGCAACG [C27U G68C], for which the yeast fitness came out at 0.757.

As to GUUCCGUUGGCGUAAUGGUAACGCGUCUGCCUCCUAAGGAGAAGACUGCGGGUUCGAGUCCCGUACCGAACG [C29G G67C], the yeast fitness was found to be 0.667.

As to GUUCCAUUGGCGUAAUGGUCACGCGUCUCCCUCCUAAGGAGAAGACUGCGGGUUAGAGUCCCGUACGGAACG [G6A A20C C55A], the yeast fitness is 0.583.

On to GGUCCGUUGGCGUAAUGGUAACGCGUCUCCCUCCUAAGGAGAAGACUGCGGGUUAGAGUGCGGUACGGAACG [U2G C55A C60G C62G], for which the yeast fitness was no more than 0.5.

GUACUGUUGGCGUAAUGGUAACGCGUCUCCGUCCUAAGGAGAAGACUGCGGGUUCGAGUCCGGUACGGUACG [U3A C5U C31G C62G A69U]: the yeast fitness was determined as 0.554.

Take GUUCCGUUGGCGUAAUGGUAACGAGUCUCCUUCCUAAGGAGCAGACUGCGGGUUCGAGUCCCGUCCGGAACG [C24A C31U A42C A65C]: the yeast fitness was no more than 0.5.

On to GUUCCGUUGGCGUAAUAGUAACGCGUCUCCCUCCUAAAGAGAAGACUGAGGGUACGAGUCCCGUACGGAACG [G17A G38A C49A U54A], for which the yeast fitness is no more than 0.5.

For GUUCCGGUGGUCUAAUGGUAACGCGUCUCCCUUCUAAGGAGAAGACUGCGGGUUCGAGUCGGGUACGGAACG [U7G C11U G12C C33U C61G C62G], the yeast fitness is no more than 0.5.

As to GUUCCAUUGGGGUAAUGGUAACGCGUCUCCCUCCAAUGGAGAAGACUGCGGGUUCGAGUCCCGUACGGACCG [G6A C11G U35A A37U A70C], the yeast fitness is no more than 0.5.

Turning to GUUCCGUUGGCGUUAUGGUAACGGGUCUCCCUCCUAAGGAAAAAACUGCGGGAUCGAGUCCCGUACGGAACG [A14U C24G G41A G44A U53A], the yeast fitness was determined as 0.55.

For GUUCCGUUGGCGUAUUGGUAACGCGUCUCCCUCCUAAGGAGAUGAGUGCGGGUUCGAGUCACGUACGGAACG [A15U A43U C46G C61A], the yeast fitness was no more than 0.5.

Consider GUUCCGUUGGCGUAAUGGUAAUGAUUCUCCCUCCUAAGGAGGAGACUGCGGGUUCGAGUCCCGUACGGAACG [C22U C24A G25U A42G], for which the yeast fitness is no more than 0.5.

Turning to GUUCGGUUGGCGUAAUGGUAACGCGUCUCCCUCCUAAGGUGAAGACUGCGGGUUCGAGUCCUGUACGGAACG [C5G A40U C62U], the yeast fitness is no more than 0.5.

GUUCCGUUGGCCAAAUGGUAACGCGUCUCCCUCCUAAGGAGAAGACUGCAGGUUCGAGUCCCGUACGGAACG [G12C U13A G50A]: the yeast fitness was no more than 0.5.

Regarding GUACCGUUGGCGUAAUGGCAACGCGUCUCCCUCCUAAGGAGAAGACUGCGGGUUCGAGUCGCGUACGGAACG [U3A U19C C61G], the yeast fitness is no more than 0.5.
